Source: PMC5966832 (Environmental science & technology, 2018)

Columns and labels:
human liver microsomes [1] = test: Atropselective; type: in vitro ADME; details: for EF of the OH-PCB metabolite before racemization: representative extract, 15 min incubation, 50 μM PCB 91, HLMs from donor H5
How it was run: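 Racemic PCB 91 at 50 μM was incubated 15 min at 37 °C with 0.1 mg/mL microsomes and 1 mM NADPH, in triplicate. Depletion runs used 5 or 50 μM, 120 min, 0.5 mg/mL protein and 0.5 mM NADPH. Metabolites were methylated with diazomethane. GC-μECD used a ChiralDex B-DM column (135 °C) for PCB 91, 5-91 and 4-91, and a G-TA column (140 °C) for 3-100. EF = E1/(E1+E2) by drop valley; mean ± SD.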

[2] = type: physicochemical; details: extract heated at 300 °C for 2 h; for EF of the OH-PCB metabolite after racemization: 15 min incubation, donor H5
How it was run: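 Representative hexane extracts were placed in amber ampules and heated at 300 °C. One came from a pooled-HLM incubation; the other from a 50 μM PCB 91 incubation with donor H5 microsomes. Both were re-run by enantioselective GC-μECD, ChiralDex B-DM or G-TA column according to analyte. EF = E1/(E1+E2), drop valley method.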

human liver microsomes [3] = type: in vitro ADME; details: for Difference in rate of metabolite formation, donor H1 vs. donor H5: individual donor HLM preparations
How it was run: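 Pooled HLMs (50 donors, mixed gender) or female single-donor HLMs (H1–H5, age 20–58) were used. Buffer was 0.1 M phosphate pH 7.4 with 3 mM MgCl2. Pre-incubated 5 min at 37 °C, then started with substrate in DMSO (≤0.5% of volume), in triplicate. Stopped with ice-cold 0.5 M NaOH and heated 110 °C for 10 min. Extracts were methylated and run on GC-μECD against PCB 204 using relative response factors. Rates adjusted per nmol P450 or per mg protein.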

recombinant rat CYP2B1 = details: E2-PCB 91 enriched; cited from earlier work
rat liver microsomes = details: E2-PCB 91 enriched; cited from earlier work

Row | SMILES | EF of the OH-PCB metabolite before racemization (human liver microsomes [1]) | EF of the OH-PCB metabolite after racemization [2] | Difference in rate of metabolite formation, donor H1 vs. donor H5 (human liver microsomes [3]) | EF of PCB 91 in incubations with recombinant rat CYP2B1 (recombinant rat CYP2B1) | EF of PCB 91 in incubations with rat liver microsomes (rat liver microsomes) | EF of PCB 91, all other incubations (human liver microsomes [1]; high concentrations of racemic PCB 91) | EF of PCB 91 after racemization ([2]; 2 h incubation, 5 μM PCB 91, pHLMs) | PCB 91 added to the incubation converted to OH-PCB metabolites (human liver microsomes [3]; 50 μM PCB 91, 0.1 mg/mL HLMs, 1 mM NADPH, 5 or 15 min, 37 °C)
1 | Oc1c(Cl)cc(Cl)c(-c2ccc(Cl)cc2Cl)c1Cl [3-100, 2,2′,4,4′,6-pentachlorobiphenyl-3-ol] | 0.87 | 0.46 | 2.6 fold | – | – | – | – | –
2 | Oc1cc(Cl)c(-c2ccc(Cl)cc2Cl)c(Cl)c1Cl [4-91, 2,2′,3,4′,6-pentachlorobiphenyl-4-ol] | 0.85 | 0.51 | 5.4 fold | – | – | – | – | –
3 | Oc1cc(Cl)c(Cl)c(-c2ccc(Cl)cc2Cl)c1Cl [5-91, 2,2′,3,4′,6-pentachlorobiphenyl-5-ol] | 0.43 | 0.49 | 19 fold | – | – | – | – | –
4 | Clc1ccc(-c2c(Cl)ccc(Cl)c2Cl)c(Cl)c1 [PCB 91, 2,2′,3,4′,6-pentachlorobiphenyl] | – | – | – | 0.45 | 0.43 | near racemic | 0.50 | ≤ 2%
